Measurements as given in ChEMBL document CHEMBL1140925, “Nuclear factor-kappaB mediated inhibition of cytokine production by imidazoline scaffolds” (J Med Chem, 2009).

Columns and labels:
HeLa [1] = test: Cell cycle arrest in TNF-alpha-stimulated human HeLa cells transfected with NFkappaB-Luc assessed as accumulation at S phase at 10 uM after 8 hrs by propidium iodide-based flow cytometry; type: functional
Procedure, shortened: (§1)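 HeLa NF-κB-luc cells (stable, hygromycin-selected) were treated with vehicle (1% DMSO) or compound at 40–0.2 µM final for 8 h at 37 °C, 5% CO2. Adherent cells were trypsinized, resuspended in PBS/50% FBS, fixed overnight in 70% ice-cold ethanol and washed with cold PBS/10% FBS, then analysed for cell cycle by flow cytometry.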

HeLa [2] = test: Cell cycle arrest in TNF-alpha-stimulated human HeLa cells transfected with NFkappaB-Luc assessed as accumulation at diploid stage at 10 uM after 8 hrs by propidium iodide-based flow cytometry; type: functional; procedure, shortened: as §1
HeLa [3] = test: Cell cycle arrest in TNF-alpha-stimulated human HeLa cells transfected with NFkappaB-Luc assessed as accumulation at G2/G1 phase at 20 uM after 8 hrs by propidium iodide-based flow cytometry; type: functional; procedure, shortened: as §1
HeLa [4] = test: Cell cycle arrest in TNF-alpha-stimulated human HeLa cells transfected with NFkappaB-Luc assessed as accumulation at S phase at 20 uM after 8 hrs by propidium iodide-based flow cytometry; type: functional; procedure, shortened: as §1
HeLa [5] = test: Cell cycle arrest in human HeLa cells transfected with NFkappaB-Luc assessed as accumulation at diploid G1 phase at 20 uM after 8 hrs by propidium iodide-based flow cytometry; type: functional; procedure, shortened: as §1
HeLa [6] = test: Cell cycle arrest in TNF-alpha-stimulated human HeLa cells transfected with NFkappaB-Luc assessed as accumulation at diploid G1 phase at 0.1 uM after 8 hrs by propidium iodide-based flow cytometry; type: functional
HeLa [7] = test: Cell cycle arrest in TNF-alpha-stimulated human HeLa cells transfected with NFkappaB-Luc assessed as accumulation at S phase at 0.1 uM after 8 hrs by propidium iodide-based flow cytometry; type: functional
HeLa [8] = test: Cell cycle arrest in TNF-alpha-stimulated human HeLa cells transfected with NFkappaB-Luc assessed as accumulation at diploid stage at 0.05 uM after 8 hrs by propidium iodide-based flow cytometry; type: functional
HeLa [9] = test: Cell cycle arrest in TNF-alpha-stimulated human HeLa cells transfected with NFkappaB-Luc assessed as accumulation at diploid G1 phase at 0.05 uM after 8 hrs by propidium iodide-based flow cytometry; type: functional
HeLa [10] = test: Cell cycle arrest in TNF-alpha-stimulated human HeLa cells transfected with NFkappaB-Luc assessed as accumulation at diploid G2 phase at 0.05 uM after 8 hrs by propidium iodide-based flow cytometry; type: functional
[11] = Cytotoxicity against human whole blood IL-1-beta-stimulated lymphocytes assessed as survival cell count in millions at 10 uM by trypan blue staining based hemocytometer
[12] = Cytotoxicity against human whole blood IL-1-beta-stimulated lymphocytes assessed as survival cell count in millions at 3 uM by trypan blue staining based hemocytometer
[13] = Cytotoxicity against human whole blood IL-1-beta-stimulated lymphocytes assessed as survival cell count in millions at 1 uM by trypan blue staining based hemocytometer
HeLa [14] = test: Effect on cell cycle arrest in TNF-alpha-stimulated human HeLa cells assessed as cell aggregate level at 20 uM after 8 hrs by propidium iodide-based flow cytometry; type: functional
HeLa [15] = test: Effect on cell cycle arrest in TNF-alpha-stimulated human HeLa cells assessed as cell aggregate level at 10 uM after 8 hrs by propidium iodide-based flow cytometry; type: functional
HeLa [16] = test: Effect on cell cycle arrest in TNF-alpha-stimulated human HeLa cells assessed as cell aggregate level at 1 uM after 8 hrs by propidium iodide-based flow cytometry; type: functional
HeLa [17] = test: Effect on cell cycle arrest in TNF-alpha-stimulated human HeLa cells assessed as cell aggregate level at 0.1 uM after 8 hrs by propidium iodide-based flow cytometry; type: functional
HeLa [18] = test: Effect on cell cycle arrest in TNF-alpha-stimulated human HeLa cells assessed as cell aggregate level at 0.05 uM after 8 hrs by propidium iodide-based flow cytometry; type: functional
[19] = Inhibition of TNF-alpha-induced NF-kappaB-mediated transcription expressed in human HeLa cells preincubated for 30 mins before addition of TNFalpha measured after 8 hrs by luciferase reporter gene assay; type: cell-based
Procedure, shortened: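 HeLa/NF-κB-luc cells (5.0 × 10⁵ cells/mL) were grown 24 h, then switched to serum-free DMEM. They were pretreated 30 min at 37 °C with 0.05–20 µM imidazoline (1% DMSO vehicle), then stimulated with 25 ng/mL TNF-α for 8 h. Steady-Glo luminescence was normalized to TNF-α activation, and EC50 was taken from a variable-slope sigmoidal fit. Values are the mean of two independent experiments.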

[20] = Inhibition of TNF-alpha-induced NF-kappaB-mediated transcription expressed in human HeLa cells co-transfected with renilla luciferase-TK gene preincubated for 30 mins before TNFalpha challenge measured after 8 hrs by dual-glo luciferase reporter gene assay; type: cell-based
Procedure, shortened: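 HeLa cells were transiently cotransfected (lipofectamine 2000, 5–6 h) with 6×κB pNF-κB-luc and the pRL-TK Renilla control, then grown 24 h. They were pretreated 30 min with 0.312–20 µM (1% DMSO vehicle), then stimulated with 25 ng/mL TNF-α for 8 h at 37 °C. Dual-Glo firefly signal was normalized to Renilla luminescence.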

HeLa [21] = test: Cell cycle arrest in TNF-alpha-stimulated human HeLa cells transfected with NFkappaB-Luc assessed as accumulation at S phase at 0.5 uM after 8 hrs by propidium iodide-based flow cytometry; type: functional; procedure, shortened: as §1
HeLa [22] = test: Cell cycle arrest in TNF-alpha-stimulated human HeLa cells transfected with NFkappaB-Luc assessed as accumulation at diploid G1 phase at 0.5 uM after 8 hrs by propidium iodide-based flow cytometry; type: functional; procedure, shortened: as §1
HeLa [23] = test: Cell cycle arrest in TNF-alpha-stimulated human HeLa cells transfected with NFkappaB-Luc assessed as accumulation at diploid stage at 0.5 uM after 8 hrs by propidium iodide-based flow cytometry; type: functional; procedure, shortened: as §1
HeLa [24] = test: Cell cycle arrest in TNF-alpha-stimulated human HeLa cells transfected with NFkappaB-Luc assessed as accumulation at S phase at 1 uM after 8 hrs by propidium iodide-based flow cytometry; type: functional
HeLa [25] = test: Cell cycle arrest in TNF-alpha-stimulated human HeLa cells transfected with NFkappaB-Luc assessed as accumulation at diploid G2 phase at 1 uM after 8 hrs by propidium iodide-based flow cytometry; type: functional
HeLa [26] = test: Cell cycle arrest in TNF-alpha-stimulated human HeLa cells transfected with NFkappaB-Luc assessed as accumulation at S phase at 5 uM after 8 hrs by propidium iodide-based flow cytometry; type: functional; procedure, shortened: as §1
HeLa [27] = test: Cell cycle arrest in TNF-alpha-stimulated human HeLa cells transfected with NFkappaB-Luc assessed as accumulation at diploid G2 phase at 5 uM after 8 hrs by propidium iodide-based flow cytometry; type: functional; procedure, shortened: as §1
HeLa [28] = test: Cell cycle arrest in TNF-alpha-stimulated human HeLa cells transfected with NFkappaB-Luc assessed as accumulation at G2/G1 phase after 8 hrs by propidium iodide-based flow cytometry

CCOC(=O)[C@]1(c2ccccc2)N=C(c2ccccc2)N(Cc2ccccc2)[C@@H]1c1ccccc1 (racemic)
Activity (HeLa [1]): 16.8%
Activity (HeLa [2]): 100%
Ratio (HeLa [3]): 1.9
Activity (HeLa [4]): 19.29%
Activity (HeLa [5]): 65.19%
Activity (HeLa [6]): 64.5%
Activity (HeLa [7]): 21.47%
Activity (HeLa [8]): 100%
Activity (HeLa [9]): 64.3%
Activity (HeLa [10]): 12.9%
Activity [11]: 1.48 mL⁻¹
Activity [12]: 1.28 mL⁻¹
Activity [13]: 1.42 mL⁻¹
Activity (HeLa [14]): 0%
Activity (HeLa [15]): 0%
Activity (HeLa [16]): 0%
Activity (HeLa [17]): 0%
Activity (HeLa [18]): 0%
EC50 [19]: 2.5 µM
EC50 [20]: 4.67 µM
Activity (HeLa [21]): 22.52%
Activity (HeLa [22]): 64.08%
Activity (HeLa [23]): 100%
Activity (HeLa [24]): 22.9%
Activity (HeLa [25]): 13.88%
Activity (HeLa [26]): 19.8%
Activity (HeLa [27]): 13.84%
Ratio (HeLa [28]): 1.91
